Source: publication PMC12144996 (Acta Pharmaceutica Sinica. B, 2025)
Read-outs that look alike come from different tables or passages of the source.

Columns and labels:
MHV-A59 [1] = type: in vivo, mouse hepatitis virus
MHV-A59 [2] = test: Therapeutic treatment from 12 hpi in MHV-A59-infected BALB/c mice; type: in vivo, mouse hepatitis virus; conditions: 5 dpi; for Serum ALT and AST (liver injury markers): 50 mg/kg intragastric twice daily from 12 hpi, vs vehicle; for MHV replication in the lung (qRT-PCR and plaque assay): 500 mg/kg intragastric twice daily from 12 hpi
Outline: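 BALB/c mice were infected intranasally with 4×10^5 PFU MHV-A59. At 5 dpi, lung and liver were assayed by qRT-PCR and L2-cell plaque assay. Orbital blood was clotted at room temperature and the serum run in ALT/AST kits.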

HCoV-OC43 = test: Anti-human coronavirus activity, viral RNA by qRT-PCR, HCoV-OC43 in HCT-8 cells; type: cell-based; conditions: Betacoronavirus 1, OC43, HCT-8, read-out: EC50 for HCoV-OC43
HCoV-229E = test: microbe, parasite or virus in culture; type: cell-based; conditions: Human coronavirus 229E, Huh-7, read-out: EC50 for HCoV-229E
HCoV-NL63 = type: cell-based; conditions: Human coronavirus NL63, LLC-MK2, read-out: EC50 for HCoV-NL63
MHV = test: Anti-animal coronavirus activity, viral load by qRT-PCR, MHV in L2 cells; type: cell-based, mouse hepatitis virus; conditions: Murine coronavirus, 48 h, read-out: EC50 for MHV
Outline: (§1)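 Cells seeded in 48-well plates and grown 24 h to about 90% confluence, then washed three times with serum-free medium. Infected at MOI 0.01 for 1 h at 37 °C, then given medium with test compound dilutions or DMSO. After 48 h at 37 °C, cells and supernatants were harvested for viral load by qRT-PCR. EC50 taken from the dose–response curve; mean ± SEM.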

PEDV = test: Anti-animal coronavirus activity, viral load by qRT-PCR, PEDV in Vero E6 cells; type: cell-based; conditions: Porcine epidemic diarrhea virus, Vero C1008, 48 h, read-out: EC50 for PEDV
Outline: as §1

TGEV = test: Anti-animal coronavirus activity, viral load by qRT-PCR, TGEV in ST cells; type: cell-based, transmissible gastroenteritis virus; conditions: Alphacoronavirus 1, 48 h, read-out: EC50 for TGEV
Outline: as §1

MHV-A59 [3] = test: Prophylactic ATV006 in MHV-A59-infected BALB/c mice, liver; type: in vivo, mouse hepatitis virus
MHV-A59 [4] = test: Prophylactic ATV006 in intranasally MHV-A59-infected BALB/c mice, lung; type: in vivo, mouse hepatitis virus; conditions: 3 dpi
Outline: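 BALB/c mice were inoculated intranasally with 4×10^5 PFU MHV-A59 under mild isoflurane anaesthesia. They received vehicle (n = 6) or test compound at 500, 250, 100 or 50 mg/kg intragastric twice daily as prophylaxis (n = 5). Lungs were taken at 3 dpi for qRT-PCR and for plaque assay on L2 cells (methyl cellulose overlay, crystal violet). Lung sections were zinc formalin-fixed, 4 μm, H&E stained.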

MHV-A59 [5] = test: Delayed therapeutic treatment; type: in vivo, mouse hepatitis virus; conditions: 5 dpi; for Viral replication in the lung (qRT-PCR): start 24-96 hpi
Outline: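 BALB/c mice under light isoflurane anaesthesia were infected intranasally with 4×10^5 PFU MHV-A59 in 40 μL DMEM. Test compound was started at delayed times post-infection and given every 12 h. At 5 dpi, lung and liver virus was measured by qRT-PCR and by plaque assay on L2 cells, with methyl cellulose overlay and crystal violet staining. Lungs were scored 0–4 for edema, mononuclear and PMN infiltration and hemorrhage; livers were blindly Ishak-scored. Serum ALT/AST measured by kit.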

MHV-A59 [6] = test: Time-of-addition of ATV006 in MHV-A59-infected cells, viral load; type: cell-based, mouse hepatitis virus; conditions: ATV006 administered 48 h after the viral infection; MOI = 0.0001
[7] = rats; cited from earlier work
[8] = cynomolgus monkeys; cited from earlier work
[9] = […], GS-441524 50 mg/kg oral once daily
[10] = […], remdesivir 20 mg/kg intraperitoneal once daily
[11] = ATV006 500 mg/kg administered at 24 hpi

N#C[C@@]1(c2ccc3c(N)ncnn23)O[C@H](CO)[C@@H](O)[C@H]1O [GS-441524, reference compound]
Body weight compared with ATV006 (50 mg/kg) (MHV-A59 [1]; [9]): lower than that of mice treated with ATV006
Survival (MHV-A59 [1]; [9]): prevented MHV-infected mice from dying
Serum ALT and AST (liver injury markers) (MHV-A59 [2]): significantly reduced the liver injury markers ALT and AST
MHV replication in the lung (qRT-PCR and plaque assay) (MHV-A59 [2]): only ATV006 significantly inhibited MHV replication in the lung
Virus titers in the liver (plaque assay) (MHV-A59 [2]; GS-441524 at 25, 50 mg/kg twice daily from 12 hpi): below the detection limit of the plaque assay

CCC(CC)COC(=O)[C@H](C)N[P@](=O)(OC[C@H]1O[C@@](C#N)(c2ccc3c(N)ncnn23)[C@H](O)[C@@H]1O)Oc1ccccc1 [remdesivir, reference compound]
Body weight compared with ATV006 (50 mg/kg) (MHV-A59 [1]; [10]): lower than that of mice treated with ATV006
Survival (MHV-A59 [1]; [10]): prevented MHV-infected mice from dying

CC(C)C(=O)OC[C@H]1O[C@@](C#N)(c2ccc3c(N)ncnn23)[C@H](O)[C@@H]1O [ATV006]
EC50 (HCoV-OC43): 2900 nM
EC50 (HCoV-229E): 1120 nM
EC50 (HCoV-NL63): 800 nM
EC50 (MHV): 265 nM
EC50 (PEDV): 1050 nM
EC50 (TGEV): 3040 nM
Survival (MHV-A59 [1]; […], ATV006 2 mg/kg intragastric once daily): all died by 10 dpi
Mortality and weight loss (MHV-A59 [1]; […], ATV006 5 to 50 mg/kg intragastric once daily): effectively prevented mortality and weight loss
Reduction of viral titers in the liver (MHV-A59 [1]; mouse, in vivo, 2 mg/kg): approximately sixfold
Live virus in the liver (plaque assay) (MHV-A59 [1]; mouse, in vivo, 50 mg/kg): no live virus was found in the liver
Reduction of viral titers in the liver (MHV-A59 [1]; mouse, in vivo, 50 mg/kg): 1,000,000 fold
Inflammatory cell infiltration in the liver (histopathology) (MHV-A59 [3]; ATV006 50 mg/kg intragastric twice daily): significant reduction in inflammatory cell infiltration
Serum ALT and AST (liver injury markers) (MHV-A59 [3]; ATV006 50 mg/kg intragastric twice daily, 3 dpi, vs control): lower in the ATV006-treated group than in the control group
Viral titers in the liver (plaque assay) (MHV-A59 [3]; ATV006-treated group, prophylactic, 3 dpi): below the detection limit
Expression of inflammatory cytokines in the liver (MHV-A59 [3]; ATV006 prophylactic, 3 dpi): significant decrease in the expression of various inflammatory cytokines in the liver
Inflammatory cell infiltration in lung (histopathology) (MHV-A59 [4]; ATV006 500 mg/kg intragastric twice daily): vehicle-treated mice had more inflammatory cell infiltration compared to mice treated with ATV006
MHV infectious particles in the lung (plaque assay) (MHV-A59 [4]; ATV006 50-500 mg/kg intragastric twice daily): dose-dependent decrease in the number of MHV infectious particles
Inflammatory cytokines and chemokines in the lung (Ifnβ, Cxcl10, Il6, Il1β, Ifnγ) (MHV-A59 [4]; ATV006 prophylactic): significantly reduced the production of inflammatory cytokines and chemokines in the lung
Serum ALT and AST (liver injury markers) (MHV-A59 [2]): significantly reduced the liver injury markers ALT and AST
MHV replication in the lung (qRT-PCR and plaque assay) (MHV-A59 [2]): significantly inhibited MHV replication in the lung
MHV replication in the liver (qRT-PCR) (MHV-A59 [2]; ATV006 2-50 mg/kg intragastric twice daily from 12 hpi): inhibited MHV replication in a dose-dependent manner
Virus titers in the liver (plaque assay) (MHV-A59 [2]; ATV006 at 2, 10, 25, 50 mg/kg twice daily from 12 hpi): below the detection limit of the plaque assay
MHV replication in the liver (qRT-PCR) (MHV-A59 [5]; ATV006 2 mg/kg, delayed treatment): ineffective
Liver pathology (Ishak scoring) (MHV-A59 [5]; ATV006 10 mg/kg administered at 24, 48 and 72 hpi): significantly reduced liver piecemeal necrosis, bridging necrosis, circumscribed hepatic necrosis, and portal inflammation
Serum ALT and AST levels (MHV-A59 [5]; ATV006 10 mg/kg, delayed treatment): alleviated liver injury
Virus titers in the liver (plaque assay) (MHV-A59 [5]; ATV006 50 mg/kg administered as late as 96 hpi): reduced virus titers to levels undetectable by plaque assay
Viral replication in the lung (qRT-PCR) (MHV-A59 [5]; ATV006 250 mg/kg every 12 h): significant inhibition of viral replication only when ATV006 treatment (250 mg/kg) began no later than 24 hpi
Bleeding in the lungs (hemorrhage score) (MHV-A59 [5]; [11]): did not improve significantly
Lung pathology: edema, monocyte and neutrophil infiltration (MHV-A59 [5]; [11]): reduced pulmonary edema and monocyte and neutrophil infiltration
Viral replication in the lung (qRT-PCR) (MHV-A59 [5]; ATV006 500 mg/kg every 12 h): effective when started within 48 hpi
Infectious viral particles in the lungs (plaque assay) (MHV-A59 [5]; ATV006 500 mg/kg initiated within 48 hpi): No infectious viral particles were detected
MHV replication in the liver (qRT-PCR) (MHV-A59 [5]; ATV006 10, 25 and 50 mg/kg administered at 24 or 48 hpi): significantly inhibited MHV replication
Inhibition of MHV-A59 viral load (MHV-A59 [6]): no inhibitory effect was observed
Oral bioavailability [7]: high oral bioavailability
Oral bioavailability [8]: high oral bioavailability
